From PubChem
GPR7 antag: GPR7 receptor antagonists, primary screen, cell-based, fluorescence, single concentration; 290,000 compounds, 1.1% hits; GPR7-expressing cells, fluorescence antagonist assay; inhibition, % at 4.4 µM; AID 1861, 2009; in the data active = inhibition above about 16%, passing the limit was not always enough;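 also: cells stimulated with the agonist NPW; 0% = agonist with vehicle and 100% = vehicle without agonist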
Target sequence (P48145 whole entry, looked up): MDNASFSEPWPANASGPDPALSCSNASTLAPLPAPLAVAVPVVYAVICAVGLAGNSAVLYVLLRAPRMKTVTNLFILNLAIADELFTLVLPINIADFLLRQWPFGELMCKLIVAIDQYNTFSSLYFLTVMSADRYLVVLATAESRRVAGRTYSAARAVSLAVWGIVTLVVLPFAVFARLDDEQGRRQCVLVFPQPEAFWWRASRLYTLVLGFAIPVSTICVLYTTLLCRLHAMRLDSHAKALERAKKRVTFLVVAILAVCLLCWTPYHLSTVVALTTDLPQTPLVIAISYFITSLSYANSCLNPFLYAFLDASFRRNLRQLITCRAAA
CHO parental Ca: ATP-evoked calcium signal inhibitors, parental CHO, primary screen, counter-screen for OX1R antagonist project, cell-based, fluorescence, Fluo-8 calcium dye. parental CHO-K1, ATP-induced calcium, Fluo-8 fluorescence. inhibition, % at 5.6 µM. 330,000 compounds, 0.63% hits. AID 463079, 2010;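 active = inhibition above that plate's mean sample inhibition plus 3 SD, cut at about 26% in these data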;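 also: 0% = ATP-challenged DMSO wells and 100% = DMSO wells without ATP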
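material = parental CHO cells | also added = ATP as calcium-mobilizing challenge | dosing = single point at 5.6 µM | detection = intracellular calcium via Fluo-8 no-wash fluorescent dye | read-out = % inhibition | benchmarks = low control ATP plus DMSO, high control DMSO only | repeats = one well per compound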
GalR3 antagonist: GalR3 antagonists in HEK293 cells, primary screen, cell-based, fluorescence readout. Galanin receptor type 3 (Homo sapiens), O60755. HEK293 GalR3-CNG cAMP membrane potential fluorescence; galR3 body fused to GalR1 C-terminus. inhibition, % at 3 µM. 360,000 compounds, 0.44% hits. AID 651719, 2012;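 active = inhibition above the screen-wide average plus 3 SD, cut at about 13% in these data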;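 also: forskolin and galanin both at EC90 stimulate the cells; cAMP rise reported by CNG channel membrane potential dye signal; 0% = forskolin plus galanin with DMSO and 100% = forskolin alone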
Target sequence (O60755 1-299 limits assumed): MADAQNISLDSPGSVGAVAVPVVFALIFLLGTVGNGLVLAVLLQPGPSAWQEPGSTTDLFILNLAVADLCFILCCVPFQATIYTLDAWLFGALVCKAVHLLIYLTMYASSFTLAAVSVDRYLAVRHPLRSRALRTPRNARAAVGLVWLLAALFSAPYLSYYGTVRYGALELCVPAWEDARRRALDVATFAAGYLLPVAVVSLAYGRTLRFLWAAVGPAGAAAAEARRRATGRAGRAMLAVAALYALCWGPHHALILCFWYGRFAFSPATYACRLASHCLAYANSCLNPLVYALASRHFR
OX1R antag-1: OX1R (HCRTR1) antagonists, primary screen, fluorescence, CHO/OX1R cells, Fluo-8 calcium, orexin A | Orexin/Hypocretin receptor type 1 (Homo sapiens), O43613 | Fluo-8 calcium fluorescence | inhibition, % at 5 µM | 330,000 compounds, 0.43% hits | AID 434989, 2010;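 active = inhibition above its plate's threshold, mean inhibition of all tested compounds on the plate plus 3 SD, cut at about 37% in these data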;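 also: 0% = orexin A challenge wells and 100% = SB-334867-A antagonist wells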
OX1R antag-2: antagonists of human orexin 1 receptor (OX1R). 330,000 compounds, 1.8% hits. OX1R-expressing cells, FRET antagonist read-out. inhibition, % at 6.6 µM. Orexin/Hypocretin receptor type 1 (Homo sapiens), O43613; in the data active = inhibition mostly above about 38%, no sharp cut-off; inactive = mostly below about 40%;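 also: 0% = agonist challenge alone and 100% = reference antagonist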
GPR7 antag conf: GPR7 receptor antagonists, confirmation, cell-based, fluorescence, single concentration. shares compounds with GPR7 antag. GPR7-expressing cells, calcium fluorescence antagonist mode. inhibition, % at 4.4 µM. 2,400 compounds, 52% hits. AID 1952, 2009; in the data active = inhibition above about 24%;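 also: stimulated with the GPR7 agonist NPW; 0% = agonist plus vehicle and 100% = vehicle alone without agonist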
MCHR1 antagonist: MCHR1 antagonists in cells, counter-screen for GPR7 antagonist project, cell-based, fluorescence, human; 2,400 compounds, 62% hits; inhibition, % at 4.4 µM; AID 2148, 2009; shares compounds with GPR7 antag; MCHR1-expressing cells, fluorescence antagonist assay; in the data active = inhibition above about 22%;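 also: 0% = vehicle with agonist and 100% = vehicle without agonist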
OX1R Ca confirm: OX1R (HCRTR1) antagonists, confirmation, fluorescence, CHO/OX1R cells, Fluo-8 calcium, orexin A. shares compounds with OX1R antag-1. orexin A calcium Fluo-8 fluorescence. inhibition, % at 5 µM. 1,100 compounds, 38% hits; in the data active = inhibition above about 29%;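 also: 0% = agonist challenge alone and 100% = reference antagonist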
CHO Ca counter: ATP-evoked calcium inhibition in parental CHO, counter-screen for OX1R antagonist project, cell-based, fluorescence, CHO-K1, triplicate; 1,100 compounds, 9.3% hits; ATP-induced calcium, Fluo-8 fluorescence; shares compounds with OX1R antag-1; AID 492965, 2010; inhibition, % at 5.6 µM;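 active = inhibition above a per-plate limit, the mean inhibition of that plate's test compounds plus 3 SD, cut at about 25% in these data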;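 also: 0% = ATP challenge with DMSO and 100% = DMSO without ATP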
OX1R HTRF conf: OX1R (HCRTR1) antagonists, confirmation, cell-based, HTRF; shares compounds with OX1R antag-2; 1,800 compounds, 49% hits; OX1R-expressing cells, HTRF antagonist assay; inhibition, % at 6.6 µM; in the data active = inhibition above about 55%;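 also: CHO cells expressing OX1R stimulated with orexin A at about EC80; 0% = agonist challenge alone and 100% = reference antagonist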
CHO-K1 HTRF cnt: signal inhibition in parental CHO-K1 cells, counter-screen for OX1R antagonist project, cell-based, HTRF; HTRF counterscreen; shares compounds with OX1R antag-2; inhibition, % at 6.6 µM; 1,800 compounds, 48% hits; in the data active = inhibition above about 17%;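 also: 0% = agonist challenge with vehicle and 100% = vehicle alone without agonist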
The depositor's hits bear a star; / = not tested or not shown. In the library only some 3.1% were active in any assay of this set; here they are far more common.

SMILES	GPR7 antag	CHO parental Ca	GalR3 antagonist	OX1R antag-1	OX1R antag-2	GPR7 antag conf	MCHR1 antagonist	OX1R Ca confirm	CHO Ca counter	others
CCOc1ccc(NC2=C(Cl)C(=O)N(Cc3ccccc3)C2=O)cc1	73.8*	4.7	2.0	51.1*	32.8	99.3*	64.2*	-7.4	-8.3
Cc1cc(C)nc(/N=C(\N)Nc2ccc(SC(F)F)cc2)n1	64.4*	17.6	-3.5	34.6	13.0	68.3*	78.5*	63.8*	20.6
Cc1cccc(N(CC(=O)Nc2ccccc2F)S(C)(=O)=O)c1	26.9*	-1.3	-1.8	-2.5	12.6	9.7	3.7	/	/
CC(c1ccco1)N(C(=O)c1ccccc1NS(=O)(=O)c1ccc(Cl)c([N+](=O)[O-])c1)c1ccccn1 (stereo unspecified)	24.0*	18.2	2.2	23.6	97.7*	12.2	30.8*	/	/	OX1R HTRF conf=52.4;CHO-K1 HTRF cnt=9.9
CCOC(=O)c1cc2[nH]c3ccccc3c2[n+](-c2ccc([N+](=O)[O-])cc2)c1C	23.1*	-8.8	-8.1	-8.0	114.2*	18.1	15.8	/	/	OX1R HTRF conf=53.4;CHO-K1 HTRF cnt=75.3*
COc1ccc(OCc2n(CC(=O)OC3CC(C)CCC3C(C)C)c3ccccc3[n+]2C)cc1 (stereo unspecified)	71.1*	22.2	5.4	39.7*	7.8	62.1*	84.0*	46.6*	1.3
COC(=O)C1=C(C)N(Cc2ccccc2)C(=NCc2ccccc2)N[C@H]1c1cccc(F)c1	51.4*	13.6	-7.6	29.2	22.3	54.9*	58.7*	33.3*	7.1
Cc1ccccc1-n1ncc2c1CC(C)(C)CC2NC(=O)CN1CCCC1=O (stereo unspecified)	-14.6	-2.3	0.1	-8.4	12.3	/	/	/	/
N=c1c2c(-c3ccccc3)c(-c3ccccc3)n(Cc3ccco3)c2ncn1Cc1ccccc1	23.9*	-6.0	-3.8	59.1*	15.3	57.6*	92.4*	43.2*	2.4
CCOC(=O)c1cnc(SCCc2ccccc2)nc1N	18.7	-4.6	3.7	-37.5	18.2	/	/	/	/
CN(C)C(=O)c1cc2cc([N+](=O)[O-])ccc2s1	26.4*	4.7	-1.4	-6.7	119.8*	-12.8	11.7	/	/	OX1R HTRF conf=38.8;CHO-K1 HTRF cnt=32.7*
CCOC(=O)c1ccc(S(=O)(=O)N2CC(=O)Nc3ccccc32)cc1	-0.8	-0.3	-6.8	-17.9	33.1	/	/	/	/
Nc1c(C(=O)O)ccc2c1C(=O)c1ccccc1C2=O	23.0*	7.4	-2.9	2.7	107.1*	4.8	2.7	/	/	OX1R HTRF conf=39.1;CHO-K1 HTRF cnt=28.8*
COc1ccc(CCNC(=O)c2cc(S(=O)(=O)N3CCCCC3)ccc2Cl)cc1	/	/	-2.1	/	/	/	/	/	/
Cc1cccc(N2CCN(C(=O)c3ccc(CS(=O)Cc4cccc(Cl)c4)o3)CC2)c1C (stereo unspecified)	41.9*	21.2	0.2	31.1	12.5	10.9	30.9*	7.3	-7.1
COc1ccc(N2CCN(Cc3csc(C)c3-c3ccc(C)cc3)CC2)cc1	-20.0	-30.4	-7.9	-61.6	2.5	/	/	/	/
Fc1ccc(-c2cc(C(F)(F)C(F)F)[nH]n2)cc1	42.2*	10.0	-4.6	27.1	8.7	63.8*	62.7*	37.2*	18.9
CSc1ccccc1NC(=O)CN(c1cccc(C)c1)S(C)(=O)=O	-6.5	-12.7	0.5	3.7	22.9	/	/	/	/
COc1ccc(-c2cc(=O)c3ccccc3s2)cc1	34.8*	-19.5	-10.7	-11.7	83.2*	7.2	27.1*	/	/	OX1R HTRF conf=85.4*;CHO-K1 HTRF cnt=4.1
Nc1cn(C2OC(CO)C(O)C2O)c(=O)[nH]c1=O (stereo unspecified)	-11.8	/	-7.6	/	/	/	/	/	/
CCc1nc2ccccc2c(=O)n1/N=C/c1ccc(OC)cc1	/	-11.0	-4.9	-30.0	3.3	/	/	/	/
F[B-](F)(F)COCc1ccccc1C#Cc1ccccc1	/	/	-5.3	/	/	/	/	/	/
CCOc1ccccc1NC(=O)c1cc(S(=O)(=O)NCc2ccco2)ccc1F	24.3*	-4.7	-6.3	39.8*	32.8	-10.7	7.6	3.3	-6.7
COC(=O)c1cc2ccccn2c2c(C(=O)OC)c(C(=O)OC)cc1-2	31.4*	-13.9	0.0	-15.1	94.3*	-3.0	21.9*	/	/	OX1R HTRF conf=39.4;CHO-K1 HTRF cnt=24.9*
Clc1cccc(-c2nnc(SC/C=C/c3ccccc3)n2Cc2ccco2)c1	26.6*	18.6	/	48.8*	11.9	43.8*	72.4*	13.4	-2.6
SMILES	GPR7 antag	CHO parental Ca	GalR3 antagonist	OX1R antag-1	OX1R antag-2	GPR7 antag conf	MCHR1 antagonist	OX1R Ca confirm	CHO Ca counter	others
COc1ccc(NC(=O)c2ccc(NC(=O)COC(=O)c3cnc(C)cn3)cc2)cc1	/	1.6	-3.2	30.9	11.2	/	/	4.0	12.1
CCN1CCc2c(sc(NC(=O)Nc3ccc(Cl)c(Cl)c3)c2C(N)=O)C1	57.6*	93.8*	-2.3	99.5*	23.7	60.2*	81.0*	/	/
CCCCOCCCNC(=O)C[C@H]1C[C@@]2(C(=O)OC)C(=C[C@H](C(C)(C)C)O[C@@H]2C)N(CCC2=CCCCC2)C1=O	/	/	-1.3	/	/	/	/	/	/
COc1ccc(CCNC(=O)CCc2ccc(S(=O)(=O)NC(C)C)cc2)cc1OC	-0.8	-14.4	-6.7	-20.5	-0.3	/	/	/	/
CCOc1ccc(C(C)NC(=S)NCc2ccc(Cl)cc2)cc1 (stereo unspecified)	29.9*	3.8	-6.2	4.8	12.6	61.4*	69.6*	/	/
Cc1cc(SCC(=O)N/N=C/c2ccc(O)c(O)c2O)c(C)cc1Br	-10.4	-0.9	1.0	4.4	16.9	/	/	/	/
